We go through six compounds from ChEMBL document CHEMBL1811907, “Chemical and biological evaluation of dipeptidyl boronic acid proteasome inhibitors for use in prodrugs and pro-soft drugs targeting solid tumors” (J Med Chem, 2011).

The nature of data set [1]: Ratio of CC50 for human follicular small-cell lymphocytic leukemia cells to IC50 for chymotrypsin-like activity of 20S proteasome at pH 2.0.
The species entered for the next data set is Mus musculus. Briefly: Inhibition of proteasome in mouse tumor cells relative to inhibition in blood cells. It counts as subcellular. Particulars: concentration not given here.
Data set [2] can be described thus: Cytotoxicity against human FSCLL cells after 24 hrs by MTT assay. Type of data set: cell-based. The method in brief: (§1)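 Cells seeded at 3.2 × 10⁴ per well, grown 24 h at 37 °C, 5% CO₂, then exposed to inhibitor dilutions 24 h. Inhibitor from 0.1 M ethanol stock, pre-equilibrated overnight in pH 2.0 or pH 7.6 buffer. MTT (5 mg/mL) added for 3 h; formazan dissolved overnight in acidic Triton/isopropanol; A570 read. Quadruplicates; variable-slope sigmoidal fit.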
(Tetrazolium assays rely on reduction of a dye to a coloured formazan, in cell work by metabolically active cells.)

Data set [3] is described as follows: Ratio of CC50 for human follicular small-cell lymphocytic leukemia cells to IC50 for intracellular chymotrypsin-like activity of 20S proteasome in human HEK293 cells.
Data set [4] in a line: Inhibition of intracellular chymotrypsin-like activity of 20S proteasome in human HEK293 cells after 24 hrs by fluorescence plate reader. It counts as cell-based. Particulars: HEK293, 24 h. Put shortly: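 HEK 293 ZsGreen proteasome-sensor cells (stable ZsGreen–ornithine decarboxylase degron fusion, G418 maintenance) seeded 3.2 × 10⁴ per well, grown 24 h. Then 24 h with inhibitor at 37 °C, 5% CO₂. Cells lysed in HEPES/EDTA/5% Triton buffer for 1 h; fluorescence ex 485/em 535 nm. Quadruplicates; variable-slope sigmoidal fit.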

A short description of data set [5]: Inhibition of chymotrypsin-like activity of 20S proteasome using suc-LLVY-AMC as substrate preincubated for 10 mins before substrate addition at pH 7.6 by fluorescence assay. Put shortly:
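Inhibitor from 0.1 M ethanol stock diluted into pH 7.6 buffer (25 mM HEPES, 0.5 mM EDTA) and equilibrated overnight at room temperature (24 h per text). SDS-activated 20S proteasome preincubated 10 min with inhibitor before Suc-LLVY-AMC; fluorescence ex 360/em 460 nm after 30 min. Quadruplicates; variable-slope sigmoidal fit.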

Data set [6] in a line: Cytotoxicity against human HEK293 cells after 24 hrs by MTT assay. Type of data set: cell-based. Put shortly:
as §1

Data set [7] in a line: Inhibition of chymotrypsin-like activity of 20S proteasome using suc-LLVY-AMC as substrate preincubated for 10 mins before substrate addition at pH 2.0 by fluorescence assay. Put shortly:
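Inhibitor from 0.1 M ethanol stock diluted into pH 2.0 buffer (0.148 M HCl, 0.052 M KCl) and equilibrated overnight at room temperature (24 h per text). 20S proteasome SDS-activated, preincubated 10 min with inhibitor; Suc-LLVY-AMC added; fluorescence (ex 360/em 460 nm) read after 30 min. Assay-well pH checked. Quadruplicates; variable-slope sigmoidal fit.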

Data set [8] deals with HEK293. Kind of data set: Ratio of IC50 for intracellular chymotrypsin-like activity of 20S proteasome in human HEK293 cells to IC50 for in vitro chymotrypsin-like activity of 20S proteasome. Type of data set: cell-based.
The nature of data set [9]: Metabolic stability in human FSCLL cells assessed as cell lysate-mediated compound degradation at 10^-4 M after 24 hrs by LCMS analysis. It counts as ADME, cell-based. Particulars: 100 µM.
For data set [10], the system named is HEK293. Briefly: Metabolic stability in human HEK293 cells assessed as aminopeptidase-mediated compound degradation at 10^-4 M after 24 hrs by LCMS analysis. It counts as ADME, cell-based. Particulars: hek293, 24 h, 100 µM. Put shortly: (§2)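 Intact cells, 2 × 10⁶ in 900 μL medium, incubated with inhibitor at 10⁻⁴ M for 24 h, 37 °C, 5% CO₂. Aliquots taken at time points and quenched in 1 M HCl containing Trp-Tyr internal standard. Analysed by ESI LCMS on C18 reversed phase.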

In data set [11] the test system is HEK293. Briefly: Metabolic stability in human HEK293 cells assessed as cell lysate-mediated compound degradation at 10^-4 M after 24 hrs by LCMS analysis. Particulars: hek293, 24 h, 100 µM. It counts as ADME, cell-based.
The nature of data set [12]: Metabolic stability in human FSCLL cells assessed as aminopeptidase-mediated compound degradation at 10^-4 M after 24 hrs by LCMS analysis. It counts as ADME, cell-based. Particulars: 100 µM. The method in brief: as §2

By inhibition is commonly meant the relative decrease from the control value, in per cent. Broadly, the CC50 is the concentration that lowers cell viability or growth by half. The low end stands for harm at low concentration, the high end for better tolerance by the cells. What is called IC50 is the midpoint of a concentration-inhibition curve. Take `CC(C)C[C@H](NC(=O)[C@H](Cc1ccccc1)NC(=O)c1cnccn1)B(O)O` [BORTEZOMIB]: the “Ratio CC50/IC50” value in [1] was found to be 0.4; in [3], 0.16. Besides, the inhibition in the data set listed under Mus musculus came out at 44.8%. For the same compound, the CC50 at 24 h amounted to 4 nM in data set [2] and 347 nM in data set [6]. Moreover, the IC50 in [4] amounted to 27 nM; in data set [5], 14 nM; in data set [7] it was 10 nM. In addition, in the data set on HEK293 [8], the Ratio IC50 stood at 2.7.
On to `CC(C)C[C@H](NC(=O)[C@@H](N)Cc1ccccc1)B(O)O`, for which the Stability entry (in data set [9]; in the data set on HEK293 [10]; in the data set with HEK293 [11]; in [12]) was “Stable” throughout. Also, the “Ratio CC50/IC50” value in [1] is recorded as 2.4; in [3], <0.01. In data set [2], the CC50 at 24 h was 90 nM. For the same compound, the IC50 in data set [4] was > 10000 nM; in [5] it was 140 nM; in data set [7], 37 nM. Further, the Ratio IC50 in the data set on HEK293 [8] was > 270.
`CC(C)C[C@H](NC(=O)CNC(=O)c1cc(Cl)ccc1Cl)B1OC(=O)CC(CC(=O)O)(C(=O)O)O1` (stereo not given in full) had an inhibition in the data set filed under Mus musculus of 74.9%.
Regarding `CC(C)C[C@H](NC(=O)[C@H](C)N)B(O)O`, the Stability entry (in data set [9]; in the data set on HEK293 [10]; with HEK293 [11]; in [12]) was “Stable” throughout. The “Ratio CC50/IC50” value in data set [1] is on record as 64; in [3], <0.3. This compound returned a cytotoxic concentration (CC50) at 24 h in data set [2] of 3200 nM. For the same compound, the IC50 in [4] was > 10000 nM; in [5], 360 nM; in data set [7], 50 nM. For the same compound, in the data set on HEK293 [8], the Ratio IC50 was > 200.
For the compound `CC(C)C[C@H](NC(=O)CN)B(O)O`, the Stability result (in data set [9]; with HEK293 [10]; with HEK293 [11]; in [12]) was “Stable” each time. Further, the “Ratio CC50/IC50” value in data set [1] is on record as 30; in [3] it was <0.07. In data set [2], the cytotoxic concentration (CC50) at 24 h is 670 nM. Further, the IC50 was > 10000 nM in [4], 430 nM in [5] and 21 nM in data set [7]. In addition, in the data set with HEK293 [8], the Ratio IC50 was > 470.
On to `CC(C)C[C@H](NC(=O)[C@H](Cc1ccccc1)NC(=O)[C@@H](N)CC(C)C)B(O)O`, for which the Stability result (in [9]; with HEK293 [11]) was “Unstable” throughout.
